Calls of active or inactive are those of the source. The calls are words filed in the database; no cut-off is given here.
Experiments:
Hs 683 [1] = test: Antiproliferative activity against human Hs683 cells after 72 hrs by MTT assay; assay type: functional, cell-based; conditions: Hs 683, 72 h
How it was run: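 MTT assay: cells in RPMI 1640 with 10% heat-inactivated FCS at 37 °C and 5% CO2 were seeded 24 h before treatment. They were exposed 72 h to compound at 0.01–100 μM, with DMSO as solvent.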

[2] = molecular target: T1, NAD-dependent protein deacetylase sirtuin-2 (Homo sapiens, UniProt Q8IXJ6); test: Inhibition of N-terminal His-tagged recombinant human SIRT-2 expressed in Escherichia coli using Fluor-de-Lys-SIRT1 as substrate after 15 mins by fluorescence assay
T1 sequence (Q8IXJ6 whole entry): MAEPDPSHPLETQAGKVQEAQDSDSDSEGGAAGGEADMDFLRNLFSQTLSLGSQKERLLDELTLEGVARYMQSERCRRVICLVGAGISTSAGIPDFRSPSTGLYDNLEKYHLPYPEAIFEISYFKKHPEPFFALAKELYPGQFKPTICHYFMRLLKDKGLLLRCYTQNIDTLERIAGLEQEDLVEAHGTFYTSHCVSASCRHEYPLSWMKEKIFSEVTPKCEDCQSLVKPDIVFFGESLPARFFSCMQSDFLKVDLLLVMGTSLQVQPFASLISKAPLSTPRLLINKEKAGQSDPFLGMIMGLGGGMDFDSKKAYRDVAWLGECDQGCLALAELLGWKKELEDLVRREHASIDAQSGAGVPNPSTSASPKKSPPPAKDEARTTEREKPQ

[3] = molecular target: NAD-dependent protein deacetylase sirtuin-3, mitochondrial (Homo sapiens, UniProt Q9NTG7); test: Inhibition of N-terminal His-tagged recombinant human SIRT-3 expressed in Escherichia coli using Fluor-de-Lys-SIRT1 as substrate after 15 mins by fluorescence assay
Sequence of NAD-dependent protein deacetylase sirtuin-3, mitochondrial (Q9NTG7 whole entry): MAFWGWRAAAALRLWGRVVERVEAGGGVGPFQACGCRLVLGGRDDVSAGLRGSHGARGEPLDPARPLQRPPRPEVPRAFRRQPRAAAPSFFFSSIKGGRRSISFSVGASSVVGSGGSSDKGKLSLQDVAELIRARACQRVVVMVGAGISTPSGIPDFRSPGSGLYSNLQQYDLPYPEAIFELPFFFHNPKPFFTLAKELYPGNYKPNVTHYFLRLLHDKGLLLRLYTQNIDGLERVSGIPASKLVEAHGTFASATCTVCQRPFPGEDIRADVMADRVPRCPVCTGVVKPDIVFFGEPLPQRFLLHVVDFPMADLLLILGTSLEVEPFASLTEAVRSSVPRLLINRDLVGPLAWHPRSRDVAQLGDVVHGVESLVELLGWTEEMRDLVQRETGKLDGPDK

[4] = molecular target: Histone deacetylase 2 (Homo sapiens) (UniProt Q92769); test: Inhibition of His-tagged recombinant full length human HDAC2 expressed in baculovirus infected insect cells at 0.1 to 100 uM using Fluor-de-Lys-SIRT1 as substrate after 15 mins by fluorescence assay
Sequence of Histone deacetylase 2 (Homo sapiens) (Q92769 whole entry): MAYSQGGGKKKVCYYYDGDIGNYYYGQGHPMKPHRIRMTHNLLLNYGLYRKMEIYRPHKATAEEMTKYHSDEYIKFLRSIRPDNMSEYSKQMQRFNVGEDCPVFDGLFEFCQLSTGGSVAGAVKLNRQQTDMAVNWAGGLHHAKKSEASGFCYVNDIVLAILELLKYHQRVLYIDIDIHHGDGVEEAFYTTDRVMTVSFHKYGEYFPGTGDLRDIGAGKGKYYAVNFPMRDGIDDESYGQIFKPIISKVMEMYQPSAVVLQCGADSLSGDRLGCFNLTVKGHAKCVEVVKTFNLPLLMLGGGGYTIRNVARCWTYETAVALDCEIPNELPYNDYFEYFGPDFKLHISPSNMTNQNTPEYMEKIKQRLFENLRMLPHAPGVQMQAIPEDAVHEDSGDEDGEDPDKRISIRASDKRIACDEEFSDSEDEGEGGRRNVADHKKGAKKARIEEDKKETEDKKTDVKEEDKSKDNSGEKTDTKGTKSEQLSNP

[5] = molecular target: T2, NAD-dependent protein deacetylase sirtuin-2 (Homo sapiens) (UniProt Q8IXJ6); test: Inhibition of SIRT2 in human Hs683 cells assessed as increase of alpha-tubulin acetylation after 8 hrs by Western blotting method; assay type: cell-based
T2 sequence (whole entry): T1 sequence (Q8IXJ6 whole entry)

U-373MG ATCC [6] = test: Antitumor activity against CM-Dil fluorescent dye labeled human U373 cells xenografted in zebrafish embryo at 5 to 10 uM preincubated with tumor for 30 to 36 hrs followed by tumor implantation in zebra fish yolk sac measured after 72 hrs by fluorescence microscopy; assay type: functional, cell-based
How it was run: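 Cells were pretreated in vitro at 5 or 10 μM for 30 or 36 h and labeled with CM-DiI 2 h before injection. Then 100–200 cells were injected into the yolk sac of wild-type zebrafish 48 h post-fertilization, anesthetized in 0.02% tricaine. Embryos were kept 72 h at 28.5 °C in Danieau solution with 0.003% phenylthiourea, and fluorescence was quantified in eight fish per condition.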

[7] = Cytostatic activity against human U373 cells at 10 uM after 72 hrs by quantitative videomicroscopy relative to control; assay type: functional, U-373MG ATCC
How it was run: (§1)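 Cells were grown in 25 cm2 flasks, and phase-contrast images were recorded every 4 min over 72 h, in triplicate. Global growth is cell count on the last image divided by cell count on the first, at 24, 48 and 72 h. The GGR index is treated GG divided by control GG.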

Hs 683 [8] = test: Cytostatic activity against human Hs683 cells at 10 uM after 72 hrs by quantitative videomicroscopy relative to control; assay type: functional; how it was run: as §1
[9] = molecular target: T3, NAD-dependent protein deacetylase sirtuin-1 (Homo sapiens) (UniProt Q96EB6); test: Inhibition of SIRT1 in human U373 cells assessed as increase of histone H4 acetylation at 2.5 uM after 8 hrs by Western blotting method relative to control; assay type: cell-based
T3 sequence (whole entry): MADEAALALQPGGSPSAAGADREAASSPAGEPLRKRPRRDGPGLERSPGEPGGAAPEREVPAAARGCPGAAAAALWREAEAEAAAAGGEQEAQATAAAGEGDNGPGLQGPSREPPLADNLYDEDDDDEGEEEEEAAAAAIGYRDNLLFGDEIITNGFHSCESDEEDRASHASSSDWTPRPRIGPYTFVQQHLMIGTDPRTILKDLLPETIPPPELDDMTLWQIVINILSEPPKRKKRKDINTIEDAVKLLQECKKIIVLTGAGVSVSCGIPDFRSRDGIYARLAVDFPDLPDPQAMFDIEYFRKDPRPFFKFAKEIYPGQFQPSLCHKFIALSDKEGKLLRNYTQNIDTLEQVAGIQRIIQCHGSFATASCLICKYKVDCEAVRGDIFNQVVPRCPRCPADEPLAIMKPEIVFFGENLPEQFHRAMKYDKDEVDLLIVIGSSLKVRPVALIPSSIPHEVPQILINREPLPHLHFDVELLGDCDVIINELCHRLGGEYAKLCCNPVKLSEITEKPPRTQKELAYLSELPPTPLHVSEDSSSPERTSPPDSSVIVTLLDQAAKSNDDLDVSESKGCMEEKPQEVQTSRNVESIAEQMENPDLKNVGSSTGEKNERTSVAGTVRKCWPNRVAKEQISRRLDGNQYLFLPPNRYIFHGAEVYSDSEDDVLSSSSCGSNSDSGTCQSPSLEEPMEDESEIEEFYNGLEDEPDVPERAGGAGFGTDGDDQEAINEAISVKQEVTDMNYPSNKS

[10] = molecular target: T2, NAD-dependent protein deacetylase sirtuin-2 (Homo sapiens); test: Inhibition of SIRT2 in human U373 cells assessed as increase of alpha-tubulin acetylation at 1 uM after 8 hrs by Western blotting method relative to control; assay type: cell-based
Hs 683 [11] = test: Potency index, ratio of EX-527 IC50 to test compound IC50 for human Hs683 cells; assay type: functional
Hs 683 [12] = test: Cell cycle arrest in human Hs683 cells assessed as accumulation at sub-G1 phase at IC50 for MTT assay after 24 to 48 hrs by propidium iodide staining-based flow cytometry; assay type: functional
How it was run: (§2)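 Cells were exposed to compound at the IC50 for each line from the 72 h MTT assay, or to a reference HDAC inhibitor at 2 μM. Cell cycle distribution was analyzed after 24 and 48 h. Results are mean ± SD of three independent experiments, with p values against control cells.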

U-373MG ATCC [13] = test: Cell cycle arrest in human U373 cells assessed as accumulation at sub-G1 phase at IC50 for MTT assay after 24 to 48 hrs by propidium iodide staining-based flow cytometry; assay type: functional; how it was run: as §2
SK-MEL-2 = test: Growth inhibition of human SK-MEL-2 cells after 48 hrs by SRB assay; assay type: functional; conditions: SK-MEL-2, 48 h
PC-3 = test: Growth inhibition of human PC3 cells after 48 hrs by SRB assay; assay type: functional; conditions: PC-3, 48 h

CC(C)(C)OC(=O)Nc1ccc2c(c1)C(NC(=O)Nc1cccc(C#N)c1)CC(C)(C)O2 (stereo not given)
IC50 (Hs 683 [1]): 4 to 5.8 µM
IC50 [2]: 4.2 µM
IC50 [3]: > 200 µM
inhibition [4]: inactive
inhibition [5]: Dose-dependent effect
Activity (U-373MG ATCC [6]): Active
Activity [7]: 70%
Activity (Hs 683 [8]): >=50%
fold change (FC) [9]: 1
fold change (FC) [10]: 0.9
Ratio IC50 (Hs 683 [11]): 20
Activity (Hs 683 [12]): inactive
Activity (U-373MG ATCC [13]): inactive
GI50 (SK-MEL-2): 5.37 µM
GI50 (PC-3): 0.759 µM

— ChEMBL document CHEMBL4052637, “Discovery and Characterization of R/S-N-3-Cyanophenyl-N'-(6-tert-butoxycarbonylamino-3,4-dihydro-2,2-dimethyl-2H-1-benzopyran-4-yl)urea, a New Histone Deacetylase Class III Inhibitor Exerting Antiproliferative Activity against Cancer Cell Lines” (J Med Chem, 2017)
